The values below come from ChEMBL document CHEMBL3751823, “Design, synthesis and antitrypanosomal activities of 2,6-disubstituted-4,5,7-trifluorobenzothiophenes” (Eur J Med Chem, 2016).

Each structure is given as a SMILES string.

One series deals with MCF7. Description: Cytotoxicity against human MCF7 cells assessed as inhibition of cell proliferation. The class given is cell-based.
The subject of series [1] is Trypanosoma brucei rhodesiense. Description: Antitrypanosomal activity against Trypanosoma brucei rhodesiense STIB 900 after 72 hrs by alamar blue assay. Format: functional, organism-based. Conditions: STIB 900, 72 h. The method, boiled down:
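Bloodstream forms of clone STIB 900 (patient isolate, Tanzania 1982), 1 × 10^3 per well, exposed to 3-fold serial dilutions from a top concentration of 30 μg/ml. DMSO stocks were diluted in medium. Incubation 72 h at 37 °C, 5% CO2, in triplicate. Alamar Blue was then added for 2-4 h more. Fluorescence read at ex 530/em 580 nm, IC50 by curve fit.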
(The colour change of resazurin is a common sign of viable cells or microbes.)

Series [2] can be described thus: Selectivity index, ratio of IC50 for cytotoxicity against human MCF7 cells to IC50 for Trypanosoma brucei rhodesiense STIB 900. The class given is toxicity, cell-based. The note with it: read-out: Ratio IC50.

`O=C(c1ccccc1)c1cc2c(F)c(F)c(Sc3ccccc3Br)c(F)c2s1`: the half-inhibitory concentration (IC50) (commonly the concentration needed to halve the response being measured) with MCF7 was more than 25 µM; in series [1] it was 9.8 µM.
For `COC(=O)c1cc2c(F)c(F)c(Sc3ccc(C(C)(C)C)cc3)c(F)c2s1`, the IC50 was more than 50 µM with MCF7 and 67.2 µM in series [1].
For `O=C(c1ccccc1)c1cc2c(F)c(F)c(Oc3ccccc3Br)c(F)c2s1` the same measures were more than 25 µM and 15.9 µM.
For `Nc1nc(N)nc(Nc2ccc([As]3SCC(CO)S3)cc2)n1` (configuration not stated) [MELARSOPROL], the IC50 in series [1] came to 0.051 µM.
Turning to `COC(=O)c1cc2c(F)c(F)c(Sc3ccccc3Br)c(F)c2s1`, the IC50 in the series on MCF7 was more than 25 µM; in series [1], 11.9 µM.
With `O=C(CSc1c(F)c(F)c2cc(C(=O)c3ccccc3)sc2c1F)c1ccccc1`, the IC50 in the series with MCF7 was more than 50 µM; in series [1], more than 10 µM.
Taken in the same sequence, the figures for `CC(C)(C)c1ccc(Sc2c(F)c(F)c3cc(C(=O)c4ccccc4)sc3c2F)cc1` were more than 25 µM and 31.4 µM.
As to `COC(=O)c1cc2c(F)c(F)c(-n3cnc4ccccc43)c(F)c2s1`, the selectivity ratio in series [2] was more than 20. In addition, the IC50 in the series on MCF7 was more than 12 µM; in series [1], 0.6 µM.
In the case of `COC(=O)c1cc2c(F)c(F)c(Oc3ccccc3Br)c(F)c2s1`, the half-maximal inhibitory concentration (IC50) was more than 25 µM in the series with MCF7 and 30 µM in series [1].
For `O=C(c1ccccc1)c1cc2c(F)c(F)c(-n3ccnc3)c(F)c2s1` the same measures were more than 60 µM and 33 µM.
Turning to `O=C(c1ccccc1)c1cc2c(F)c(F)c(-n3cnc4ccccc43)c(F)c2s1`, the selectivity ratio in series [2] was found to be 50. For the same compound, the IC50 in the series on MCF7 is more than 25 µM; in series [1], 0.53 µM.
`COC(=O)CSc1c(F)c(F)c2cc(C(=O)OC)sc2c1F`: the IC50 with MCF7 was more than 25 µM; in series [1], more than 10 µM.
For `COC(=O)c1cc2c(F)c(F)c(-n3ccnc3)c(F)c2s1` the same measures were more than 100 µM and 130 µM.
